Our source for the Activity and IC50 values is ChEMBL document CHEMBL4699550, “Isolation of Picrotoxanes from Austrobuxus carunculatus Using Taxonomy-Based Molecular Networking” (J Nat Prod, 2020).

Molecules are shown by their SMILES. Active and inactive are the calls of the source. The calls are words filed in the database; no cut-off is given here.

Assay [1] relates to A549. Briefly: Antiproliferative activity against human A549 cells assessed as reduction in cell viability at 1 uM after 72 hrs by CellTiter Glo assay. It counts as functional, cell-based.
Assay [2] relates to U-87 MG. Briefly: Antiproliferative activity against human U87 cells assessed as reduction in cell viability at 1 uM after 72 hrs by CellTiter Glo assay. Type of assay: functional, cell-based. As to conditions: U-87MG ATCC.
Assay [3] has as its system HCT-116. Briefly: Antiproliferative activity against human HCT-116 cells assessed as reduction in cell viability at 1 uM after 72 hrs by CellTiter Glo assay. Type of assay: functional, cell-based.
Assay [4] relates to U-87 MG. Briefly: Antiproliferative activity against human U87 cells assessed as reduction in cell viability after 72 hrs by CellTiter Glo assay. It counts as functional, cell-based, U-87MG ATCC. Put shortly: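 U87-MG glioblastoma cells (ATCC) grown in DMEM with 10% FCS and 1% L-glutamine at 37 °C under 5% CO2. Seeded at 3 × 10³ cells/well, cultured 24 h, then treated at 10 final concentrations serially diluted in medium; vehicle-treated controls. CellTiter-Glo luminescence read after 72 h. Triplicate runs; IC50 from four- or five-parameter logistic curves.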

Assay [5] concerns A549. Briefly: Antiproliferative activity against human A549 cells assessed as reduction in cell viability at 10 uM after 72 hrs by CellTiter Glo assay. Type of assay: functional, cell-based.
In assay [6] the test system is A549. Briefly: Antiproliferative activity against human A549 cells assessed as reduction in cell viability after 72 hrs by CellTiter Glo assay. Type of assay: functional, cell-based. The note with it: A549, 72 h. Summed up: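 A549 cells (ATCC) grown in RPMI 1640 with 10% FCS and 1% L-glutamine at 37 °C under 5% CO2. Seeded at 3 × 10³ cells/well and cultured 24 h, then given 10 final concentrations from serial dilution in medium; vehicle controls. After 72 h, viability read by CellTiter-Glo luminescence. Run in triplicate; IC50 from four- or five-parameter logistic fits.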

For assay [7], the system named is HCT-116. Briefly: Antiproliferative activity against human HCT-116 cells assessed as reduction in cell viability at 10 uM after 72 hrs by CellTiter Glo assay. It counts as functional, cell-based.
In assay [8] the test system is U-87 MG. Briefly: Antiproliferative activity against human U87 cells assessed as reduction in cell viability at 10 uM after 72 hrs by CellTiter Glo assay. Type of assay: functional, cell-based. As to conditions: U-87MG ATCC.
Assay [9] concerns HCT-116. As to the kind of experiment: Antiproliferative activity against human HCT-116 cells assessed as reduction in cell viability after 72 hrs by CellTiter Glo assay. It counts as functional, cell-based. The note with it: HCT-116, 72 h. Put shortly: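 HCT-116 (ATCC) grown in McCoy's 5A with 10% FCS, 1% L-glutamine, 37 °C, 5% CO2. Seeded 3 × 10³ cells/well; after 24 h treated with 10 final concentrations by serial dilution in medium; vehicle controls; triplicate. Luminescent viability read-out after 72 h, reagent 15 min. IC50 from four- or five-parameter logistic fit of dose-response curves.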

In the case of `C=C(C)[C@@H]1[C@H]2OC(=O)[C@@H]1[C@]1(O)[C@H]3O[C@H]3[C@]3(C[C@H]([C@H](C)OC(=O)CCCCCCCCCCCCC)C(=O)O3)[C@]1(C)[C@@H]2O`, the result in the assay on A549 [1], in the assay with U-87 MG [2] and with HCT-116 [3] was inactive.
Regarding `C=C(C)[C@@H]1[C@H]2OC(=O)[C@@H]1[C@]1(O)[C@H]3O[C@H]3[C@]3(C[C@@H]([C@H](C)OC(=O)CCCCCCCCC)C(=O)O3)[C@]1(C)[C@@H]2O`, the result with A549 [1], with U-87 MG [2] and with HCT-116 [3] was inactive.
Turning to `CCCCCCCCCC(=O)O[C@@H]1[C@@H]2OC(=O)[C@@H]([C@@H]2C(C)C)[C@]2(O)[C@H]3O[C@H]3[C@]3(C[C@](O)([C@H](C)OC)C(=O)O3)[C@]12C`, the half-maximal inhibitory concentration (IC50) amounted to 0.7 µM in the assay on U-87 MG [4] and 5.8 µM with A549 [6]. Further, the result with A549 [1], in the assay on U-87 MG [2] and with HCT-116 [3] was inactive. Also, the result with A549 [5], with HCT-116 [7] and with U-87 MG [8] was Active.
Take `C=C(C)[C@@H]1[C@H]2OC(=O)[C@@H]1[C@]1(O)[C@H]3O[C@H]3[C@]3(CO3)[C@]1(C)[C@@H]2OC(=O)CCCCCCCCCCC`: the outcome in the assay on A549 [1], in the assay on U-87 MG [2] and with HCT-116 [3] was inactive. Also, the outcome in the assay with A549 [5], in the assay on HCT-116 [7] and in the assay with U-87 MG [8] was Active.
Consider `C=C(C)[C@@H]1[C@H]2OC(=O)[C@@H]1[C@]1(O)[C@H]3O[C@H]3[C@]3(C[C@H]([C@H](C)OC(=O)CCCCCCCCCCCCCCC)C(=O)O3)[C@]1(C)[C@@H]2O`, for which the result in the assay with A549 [1], with U-87 MG [2] and with HCT-116 [3] was inactive.
As to `C=C(C)[C@@H]1[C@H]2OC(=O)[C@@H]1[C@]1(O)[C@H]3O[C@H]3[C@]3(C[C@@H]([C@H](C)O)C(=O)O3)[C@]1(C)[C@@H]2O`, the result in the assay with A549 [1], in the assay on U-87 MG [2] and with HCT-116 [3] was inactive.
In the case of `CO[C@@H](C)[C@@]1(O)C[C@@]2(OC1=O)[C@@H]1O[C@@H]1[C@@]1(O)[C@H]3C(=O)O[C@H]([C@H]3C(C)C)[C@@H](O)[C@]12C`, the result in the assay with A549 [1], in the assay with U-87 MG [2] and in the assay on HCT-116 [3] was inactive.
As to `C=C(C)[C@@H]1[C@H]2OC(=O)[C@@H]1[C@]1(O)[C@H]3O[C@H]3[C@]3(C[C@@H]([C@H](C)O)C(=O)O3)[C@]1(C)[C@@H]2OC(=O)CCCCCCCCCCC`, the IC50 in the assay with U-87 MG [4] was 0.7 µM; with A549 [6], 5.8 µM. The outcome in the assay on A549 [1], in the assay on U-87 MG [2] and in the assay with HCT-116 [3] was inactive. For the same compound, the outcome in the assay on A549 [5], in the assay with HCT-116 [7] and in the assay on U-87 MG [8] was Active.
On to `COc1cccc2c1C(=O)c1c(O)c3c(c(O)c1C2=O)C[C@@](O)(C(=O)CO)C[C@@H]3O[C@H]1C[C@H](N)[C@H](O)[C@H](C)O1` [DOXORUBICIN], for which the values for the IC50 with U-87 MG [4], in the assay with A549 [6] and in the assay with HCT-116 [9] were 99.6 µM, 90 µM and 56.6 µM, respectively.
`C=C(C)[C@@H]1[C@H]2OC(=O)[C@@H]1[C@]1(O)[C@H]3O[C@H]3[C@]3(C[C@](O)([C@H](C)OC)C(=O)O3)[C@]1(C)[C@@H]2O`: the outcome with A549 [1], with U-87 MG [2] and in the assay on HCT-116 [3] was inactive.
On to `C=C(C)[C@@H]1[C@H]2OC(=O)[C@@H]1[C@]1(O)[C@H]3O[C@H]3[C@]3(C[C@@H]([C@H](C)OC(=O)CCCCCCCCCCC)C(=O)O3)[C@]1(C)[C@@H]2O`, for which the result in the assay with A549 [1], with U-87 MG [2] and in the assay with HCT-116 [3] was inactive.
Consider `C=C(C)[C@@H]1[C@H]2OC(=O)[C@@H]1[C@]1(O)[C@H]3O[C@H]3[C@]3(C[C@H]([C@H](C)OC(=O)CCCCCCCCCCC)C(=O)O3)[C@]1(C)[C@@H]2O`, for which the result in the assay on A549 [1], in the assay with U-87 MG [2] and in the assay with HCT-116 [3] was inactive.
With `C=C(C)[C@@H]1[C@H]2OC(=O)[C@@H]1[C@]1(O)[C@H]3O[C@H]3[C@]3(CO3)[C@]1(C)[C@@H]2O`, the outcome in the assay with A549 [1], in the assay with U-87 MG [2] and with HCT-116 [3] was inactive.
On to `C=C(C)[C@@H]1[C@H]2OC(=O)[C@@H]1[C@]1(O)[C@H]3O[C@H]3[C@]3(C[C@H]([C@H](C)OC(=O)CCCCCCCCC)C(=O)O3)[C@]1(C)[C@@H]2O`, for which the result in the assay on A549 [1], in the assay with U-87 MG [2] and in the assay on HCT-116 [3] was inactive.
As to `C=C(C)[C@@H]1[C@H]2OC(=O)[C@@H]1[C@]1(O)[C@H]3O[C@H]3[C@]3(C/C(=C\C)C(=O)O3)[C@]1(C)[C@@H]2O`, the result in the assay on A549 [1], in the assay with U-87 MG [2] and with HCT-116 [3] was inactive.
